Data set [1] is described as follows: Peptide stability in mouse serum. The note with it: 37°C, ELISA read-out of residual antagonistic activity. It counts as in vitro ADME. In a few lines: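 Peptide at 100, 200 or 500 µM (depending on peptide) was held in mouse serum at 37 °C and sampled over time. Samples were diluted 1:20 into protein A wells carrying 1 µg/ml ephrin-A5 Fc, with 0.05 nM EphA4 AP, for 30 min at 4 °C. Bound AP was read as OD405 and normalised: peptide-free serum = 0, unincubated peptide = 1.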
In general terms: ELISA stands for enzyme-linked immunosorbent assay.

The target of data set [2] is EphA4 AP (Homo sapiens, UniProt P54764). In words: ELISA inhibition of EphA4 AP binding to immobilized ephrin-A5 Fc. The note with it: for IC50 value relative to unmodified KYL (in words): KYL alanine scan, ELISA, 0.05 nM EphA4 AP, ephrin-A5 Fc immobilized. In a few lines:
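Peptides (purity ≥85%) were made as 10 mM DMSO stocks and tested at varied concentrations. Each was incubated for 3 h with 0.05 nM EphA4 AP in protein A wells precoated with 1 µg/ml ephrin-A5 Fc. Bound AP was quantified with p-nitrophenyl phosphate substrate in SEAP buffer, read as absorbance at 405 nm, and inhibition was computed from that signal.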

Data set [3] addresses EphA4 ephrin-binding domain (residues 29-209) (human, UniProt P54764-1 29-209). In words: ITC. In general terms: Isothermal titration calorimetry measures the heat released or taken up as one component is titrated into another.
In data set [4] the target is EphA4 Fc (UniProt Q03137 20-547). Put plainly: ELISA.
Data set [5] addresses I39A EphA4 AP mutant (Homo sapiens, UniProt P54764, I67A). In words: ELISA binding to immobilized ephrin-A5 Fc. The procedure, abridged: (§1)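 Wild-type and mutant human EphA4 ephrin-binding domain–AP fusions were secreted from transfected HEK293T cells into Opti-MEM, and the medium was concentrated about 50-fold. Protein amount was estimated from AP activity. Ephrin-A5 Fc was captured at 0.5 µg/ml on protein A wells (1 h, RT, TBS/0.01% Tween 20), then EphA4 AP was added for 1 h. Bound AP was read with pNPP in SEAP buffer (pH 9.8) at OD405, minus Fc-only wells.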

For data set [6], the target named is T41A EphA4 AP mutant (Homo sapiens, UniProt P54764, T69A). Put plainly: ELISA binding to immobilized ephrin-A5 Fc. The procedure, abridged: as §1
The target of data set [7] is R134A EphA4 AP mutant (Homo sapiens, UniProt P54764, R162A). In words: ELISA binding to immobilized ephrin-A5 Fc. The procedure, abridged: as §1
Data set [8] addresses I131A EphA4 AP mutant (Homo sapiens, UniProt P54764, I159A). Put plainly: ELISA binding to immobilized ephrin-A5 Fc. In a few lines:
as §1

For data set [9], the target named is T76A EphA4 AP mutant (Homo sapiens, UniProt P54764, T104A). Put plainly: ELISA binding to immobilized ephrin-A5 Fc. In a few lines: as §1
Data set [10] has as its target F126A EphA4 AP mutant (Homo sapiens, UniProt P54764, F154A). Put plainly: ELISA binding to immobilized ephrin-A5 Fc. The procedure, abridged: as §1
Data set [11] has as its target V129A EphA4 AP mutant (Homo sapiens, UniProt P54764, V157A). In words: ELISA binding to immobilized ephrin-A5 Fc. The procedure, abridged:
as §1

Data set [12] concerns the target M32A EphA4 AP mutant (Homo sapiens, UniProt P54764, M60A). Put plainly: ELISA binding to immobilized ephrin-A5 Fc. The procedure, abridged: as §1
Data set [13] has as its target A165S EphA4 AP mutant (Homo sapiens, UniProt P54764, A193S). Put plainly: ELISA binding to immobilized ephrin-A5 Fc. The procedure, abridged:
as §1

The target of data set [14] is D123A EphA4 AP mutant (Homo sapiens, UniProt P54764, D151A). Put plainly: ELISA binding to immobilized ephrin-A5 Fc. The procedure, abridged: as §1
Data set [15] deals with M136A EphA4 AP mutant (Homo sapiens, UniProt P54764, M164A). Put plainly: ELISA binding to immobilized ephrin-A5 Fc. The procedure, abridged:
as §1

Data set [16] has as its target S30A EphA4 AP mutant (Homo sapiens, UniProt P54764, S58A). Put plainly: ELISA binding to immobilized ephrin-A5 Fc. In a few lines:
as §1

Data set [17] deals with I31A EphA4 AP mutant (Homo sapiens, UniProt P54764, I59A). In words: ELISA binding to immobilized ephrin-A5 Fc. The procedure, abridged: as §1
Data set [18] concerns the target D33A EphA4 AP mutant (Homo sapiens, UniProt P54764, D61A). In words: ELISA binding to immobilized ephrin-A5 Fc. The procedure, abridged:
as §1

Data set [19] addresses G132V EphA4 AP mutant (Homo sapiens, UniProt P54764, G160V). In words: ELISA binding to immobilized ephrin-A5 Fc. In a few lines: as §1
Data set [20] concerns the target Q43A EphA4 AP mutant (Homo sapiens, UniProt P54764, Q71A). In words: ELISA binding to immobilized ephrin-A5 Fc. The procedure, abridged: as §1
Where [21] appears, read: read-out: inhibition of EphA4 AP binding to ephrin-A5 Fc.

Entries after “also recorded” stand apart in the source; their conditions may differ. Ends that are not written are not given here.

Chain of EphA4 AP (P54764 30-209 limits assumed): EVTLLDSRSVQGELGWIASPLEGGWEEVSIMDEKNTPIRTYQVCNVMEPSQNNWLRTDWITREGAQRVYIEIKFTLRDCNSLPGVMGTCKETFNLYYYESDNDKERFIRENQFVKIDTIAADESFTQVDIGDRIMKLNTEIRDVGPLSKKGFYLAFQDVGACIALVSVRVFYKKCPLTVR
Chain of T41A EphA4 AP mutant (P54764 30-209 T69A): as the sequence (P54764 30-209 limits assumed) above, with T40A counted along it
Chain of EphA4 ephrin-binding domain (residues 29-209) (P54764 29-209): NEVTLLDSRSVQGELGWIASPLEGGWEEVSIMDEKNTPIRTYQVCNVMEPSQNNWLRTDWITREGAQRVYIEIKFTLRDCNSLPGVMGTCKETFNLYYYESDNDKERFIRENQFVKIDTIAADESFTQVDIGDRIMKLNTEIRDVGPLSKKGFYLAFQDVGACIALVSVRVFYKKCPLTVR
Chain of G132V EphA4 AP mutant (P54764 30-209 G160V): as the sequence (P54764 30-209 limits assumed) above, with G131V counted along it
Chain of D123A EphA4 AP mutant (P54764 30-209 D151A): as the sequence (P54764 30-209 limits assumed) above, with D122A counted along it
Chain of Q43A EphA4 AP mutant (P54764 30-209 Q71A): as the sequence (P54764 30-209 limits assumed) above, with Q42A counted along it
Chain of A165S EphA4 AP mutant (P54764 30-209 A193S): as the sequence (P54764 30-209 limits assumed) above, with A164S counted along it
Chain of V129A EphA4 AP mutant (P54764 30-209 V157A): as the sequence (P54764 30-209 limits assumed) above, with V128A counted along it
Chain of R134A EphA4 AP mutant (P54764 30-209 R162A): as the sequence (P54764 30-209 limits assumed) above, with R133A counted along it
Chain of M32A EphA4 AP mutant (P54764 30-209 M60A): as the sequence (P54764 30-209 limits assumed) above, with M31A counted along it
Chain of T76A EphA4 AP mutant (P54764 30-209 T104A): as the sequence (P54764 30-209 limits assumed) above, with T75A counted along it
Chain of M136A EphA4 AP mutant (P54764 30-209 M164A): as the sequence (P54764 30-209 limits assumed) above, with M135A counted along it
Chain of S30A EphA4 AP mutant (P54764 30-209 S58A): as the sequence (P54764 30-209 limits assumed) above, with S29A counted along it
Chain of I39A EphA4 AP mutant (P54764 30-209 I67A): as the sequence (P54764 30-209 limits assumed) above, with I38A counted along it
Chain of EphA4 Fc (Q03137 20-547): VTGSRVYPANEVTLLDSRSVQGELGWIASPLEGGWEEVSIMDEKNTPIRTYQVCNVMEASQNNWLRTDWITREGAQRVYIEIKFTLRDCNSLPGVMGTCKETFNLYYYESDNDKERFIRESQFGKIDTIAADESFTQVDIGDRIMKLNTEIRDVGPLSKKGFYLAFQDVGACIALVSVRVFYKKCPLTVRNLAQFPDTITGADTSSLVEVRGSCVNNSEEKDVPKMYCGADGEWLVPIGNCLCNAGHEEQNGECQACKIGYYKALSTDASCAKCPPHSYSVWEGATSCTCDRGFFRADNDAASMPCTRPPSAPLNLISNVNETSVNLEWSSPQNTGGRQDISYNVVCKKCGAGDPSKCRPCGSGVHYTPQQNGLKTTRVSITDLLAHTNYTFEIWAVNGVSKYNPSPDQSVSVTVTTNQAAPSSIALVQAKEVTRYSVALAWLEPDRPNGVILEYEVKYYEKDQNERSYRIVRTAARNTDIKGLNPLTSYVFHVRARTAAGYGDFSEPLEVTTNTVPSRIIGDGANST
Chain of I31A EphA4 AP mutant (P54764 30-209 I59A): as the sequence (P54764 30-209 limits assumed) above, with I30A counted along it
Chain of D33A EphA4 AP mutant (P54764 30-209 D61A): as the sequence (P54764 30-209 limits assumed) above, with D32A counted along it
Chain of F126A EphA4 AP mutant (P54764 30-209 F154A): as the sequence (P54764 30-209 limits assumed) above, with F125A counted along it
Chain of I131A EphA4 AP mutant (P54764 30-209 I159A): as the sequence (P54764 30-209 limits assumed) above, with I130A counted along it

As to VTMEAINLAFPG [VTM], the “relative stability in mouse serum (in words)” value in [1] is “more stable than KYL and APY”. The inhibition at 25 µM in data set [2] (setting [21]) is approximately 80%.
With KYLPYWPVLSAL [KYL-Ala11], in [2], the “IC50 value relative to unmodified KYL (in words)” value is on record as “comparable to that of unmodified KYL”.
On to KYLPYWPVLSSL [KYL], for which, in data set [2] (setting [21]), the inhibition at 5 µM is approximately 80%.
On to KYLPYWPVLASL [KYL-Ala10], for which the “IC50 value relative to unmodified KYL (in words)” value in [2] is recorded as “comparable to that of unmodified KYL”.
In turn, VTMEAINLAFPG [VTM peptide] showed an equilibrium dissociation constant (Kd) in [3] of 4700 ± 100 nM.
For VTMEAINLAFPA [VTM-Ala12], in data set [4], the “fold reduction of inhibitory potency against unmodified VTM” value was less than 2 fold.

B1: ephrin-A5: natural ephrin ligand of EphA4, used as Fc fusion (R&D Systems) (protein)
chain: QDPGSKAVADRYAVYWNSSNPRFQRGDYHIDVCINDYLDVFCPHYEDSVPEDKTERYVLYMVNFDGYSACDHTSKGFKRWECNRPHSPNGPLKFSEKFQLFTPFSLGFEFRPGREYFYISSAIPDNGRRSCLKLKVFVRPTNSCMKTIGVHDRVFDVNDKVENSLEPADDTVHESAEPSRGEN
modifications: left off: Fc, end not stated, kept
For B1, the “effect of mutation on ephrin-A5 binding (in words)” value (shortened to “effect of mutation”) is listed as “do not substantially affect” in [5]; “do not substantially affect; also recorded: does not affect ephrin-A5 binding” in data set [6]; “severely impair” in data set [7]; “severely impair” in [8]; “severely impair” in data set [9]; “severely impair” in data set [10]. The “effect of mutation” value in data set [11] is on record as “do not substantially affect”; in data set [12] it was “also affect ephrin-A5 binding”; in data set [13], “also affect ephrin-A5 binding”; in data set [14] it was “also affect ephrin-A5 binding”; in [15], “also affect ephrin-A5 binding”; in data set [16], “do not substantially affect”. For the same molecule, the “effect of mutation” value in data set [17] is “also affect ephrin-A5 binding”; in data set [18] it was “also affect ephrin-A5 binding”; in data set [19], “do not substantially affect”; in data set [20], “also affect ephrin-A5 binding”.
On to KYLPYWPVLSSL [KYL peptide], for which binding in data set [3] was put at a Kd of 850 ± 150 nM.

For orientation: inhibition means the relative decrease from the control value, in per cent. What is called Kd is the free concentration of one partner at which half of the binding sites on the other are occupied at equilibrium, for simple one-to-one binding. Low values mean a tighter complex, high ones a looser complex.

The values above are taken from article PMC3677027 (The Biochemical journal, 2012).
